In ChEMBL document CHEMBL1125555, “Structural alterations in desferrioxamine compatible with iron clearance in animals” (1992) one finds Iron excretion data, which are given here for six compounds.

Common to all, as to format: functional
In test [1] the test system is Rattus norvegicus. Put plainly: Effect on 24-hcumulative iron excretion in the urine of non-iron-overloaded bileduct-cannulated rats at a concentration of 450 umol/kg after subcutaneous administration. In outline:
(§1)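 Drugs given subcutaneously in Cremophor RH-40/water (40:60) to non-iron-overloaded, bile duct-cannulated rats. Rats were fasted 24 h before dosing, and the fast continued through the experiment. Bile and urine iron were collected over 24 h and reported as induced iron (mg/kg rat) with fractions in bile and urine. Efficiency is the percentage of the theoretical total (8.37 mg/kg). n = 2–6 per group.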

In test [2] the test system is Rattus norvegicus. Put plainly: Effect on 24-h cumulative iron excretion in the urine of non-iron-overloaded bileduct-cannulated rats at a concentration of 450 umol/kg after subcutaneous administration. The method in brief: as §1
Test [3] concerns Rattus norvegicus. Put plainly: Effect on 24-hcumulative iron excretion in the urine of non-iron-overloaded bileduct-cannulated rats at a concentration of 150 umol/kg after subcutaneous administration. In outline:
as §1

Test [4] deals with Rattus norvegicus. Put plainly: Effect on 24-h cumulative iron excretion in the urine of non-iron-overloaded bileduct-cannulated rats at a concentration of 150 umol/kg after subcutaneous administration. In outline:
as §1

Test [5] relates to Rattus norvegicus. Put plainly: Effect on 24-h cumulative iron excretion in the bile of non-iron-overloaded bileduct-cannulated rats at a concentration of 150 umol/kg after subcutaneous administration. The method in brief: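 Drugs given subcutaneously in Cremophor RH-40/water (40:60) to non-iron-overloaded, bile duct-cannulated rats. Rats were fasted 24 h before dosing, and the fast continued through the experiment. Bile and urine iron were collected over 24 h and reported as induced iron (mg/kg rat) with fractions in bile and urine.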

Turning to `NCCCCCN(O)C(=O)CCC(=O)O`, the Iron excretion with Rattus norvegicus [1] was -0.003 mg/kg; with Rattus norvegicus [2], 0%.

As to `CC(=O)N(O)CCCCCN`, the Iron excretion is -0.001 mg/kg in the test on Rattus norvegicus [1] and 0% in the test with Rattus norvegicus [2].

For `CCCCCCCCCC(=O)N(O)CCCCC(=O)N(O)CCCCC(=O)N(O)CCCCCN.Cl`, the Iron excretion in the test on Rattus norvegicus [3] is 0.017 mg/kg; in the test with Rattus norvegicus [4] it was 9.2%.

With `CC(=O)N(O)CCCCCCCC(=O)N(O)CCCCCCCC(=O)N(O)CCCCCN.Cl`, the Iron excretion in the test on Rattus norvegicus [3] worked out at 0 mg/kg; with Rattus norvegicus [4], 0%.

`CC(=O)N(O)CCCCC(=O)N(O)CCCCC(=O)N(O)CCCCCN.Cl`: the Iron excretion in the test on Rattus norvegicus [3] turned out to be 0.021 mg/kg; in the test with Rattus norvegicus [4] it was 9.4%.

Take `CC(=O)N(O)CCCCCNC(=O)CCC(=O)N(O)CCCCCNC(=O)CCC(=O)N(O)CCCCCN` [DEFEROXAMINE]: the Iron excretion in the test on Rattus norvegicus [3] was 0.059 mg/kg; with Rattus norvegicus [4], 25.4%; in the test with Rattus norvegicus [5] it was 74.6%.
